The target of series [1] is T1, ATP-dependent translocase ABCB1 (Homo sapiens, UniProt P08183). In words: Reversal of P-glycoprotein-mediated multidrug resistance in human MDR1 gene transfected mouse L5178Y cells assessed as fluorescence activity ratio at 40 ug/ml by flow cytometry. The class given is cell-based.
Series [2] addresses T1, ATP-dependent translocase ABCB1. In words: Reversal of P-glycoprotein-mediated multidrug resistance in human MDR1 gene transfected mouse L5178Y cells assessed as fluorescence activity ratio at 4 ug/ml by flow cytometry. The class given is cell-based.
The nature of series [3]: Lipophilicity, log P of the compound. The following applies: octanol/water. The series is classed as physicochemical. A digest of the protocol: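 LogP computed for the unprotonated molecule with a commercial software package. Not measured experimentally.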
Series [4] deals with L5178Y. Kind of series: Cytocidal activity against human MDR1 gene transfected mouse L5178Y cells after 48 hrs by MTT method. The class given is functional. The following applies: read-out: ID50 (the source's name). A digest of the protocol: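 Cells incubated with a range of compound concentrations for 48 h at 37 °C. Viability read by MTT. ID50 derived from the curves. Values are means of duplicate experiments.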

The nature of series [5]: Dissociation constant, pKa of the compound. The class given is physicochemical.
For series [6], the target named is T1, ATP-dependent translocase ABCB1. Kind of series: Reversal of P-glycoprotein-mediated multidrug resistance in human MDR1 gene transfected mouse L5178Y cells assessed as fluorescence activity ratio at 0.4 ug/ml by flow cytometry. The series is classed as cell-based. An outline of the steps:
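L5178 MDR1-transfected cells and parental cells grown in McCoy's 5A with 10% heat-inactivated horse serum, L-glutamine and antibiotics. Compound in DMSO added to cell aliquots for 10 min at room temperature. Rhodamine 123 then added (final 5.2 μM) for 20 min at 37 °C. Cells washed twice, resuspended in PBS pH 7.4, read by flow cytometry. FAR = (treated/untreated MDR) ÷ (treated/untreated parental).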
(Flow cytometry measures light scatter and fluorescence of single cells or particles in a stream.)

The target is the same in series [7]. In words: Reversal of P-glycoprotein-mediated multidrug resistance in human MDR1 gene transfected human Colo 320 cells assessed as fluorescence activity ratio at 4 ug/ml by flow cytometry. The class given is cell-based. A digest of the protocol: (§1)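 Colo320/MDR1 cells run as for the L5178 rhodamine 123 assay: compound preincubation 10 min at room temperature, then rhodamine 123 (final 5.2 μM) for 20 min at 37 °C. Monolayers detached with 0.25% trypsin for 2–3 min before flow cytometry. FAR taken as the treated/untreated fluorescence ratio in MDR cells over that in parental cells.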

Series [8] has the same target. Kind of series: Reversal of P-glycoprotein-mediated multidrug resistance in human MDR1 gene transfected human Colo 320 cells assessed as fluorescence activity ratio at 0.4 ug/ml by flow cytometry. The class given is cell-based. An outline of the steps: as §1
For series [9], the system named is L5178Y. In words: Toxicity in human MDR1 gene transfected mouse L5178Y cells at 40 ug/ml. The class given is cell-based.

Each structure is given as a SMILES string. In brackets after ≈: the same amount, converted by molar mass.

T1 sequence (P08183 whole entry): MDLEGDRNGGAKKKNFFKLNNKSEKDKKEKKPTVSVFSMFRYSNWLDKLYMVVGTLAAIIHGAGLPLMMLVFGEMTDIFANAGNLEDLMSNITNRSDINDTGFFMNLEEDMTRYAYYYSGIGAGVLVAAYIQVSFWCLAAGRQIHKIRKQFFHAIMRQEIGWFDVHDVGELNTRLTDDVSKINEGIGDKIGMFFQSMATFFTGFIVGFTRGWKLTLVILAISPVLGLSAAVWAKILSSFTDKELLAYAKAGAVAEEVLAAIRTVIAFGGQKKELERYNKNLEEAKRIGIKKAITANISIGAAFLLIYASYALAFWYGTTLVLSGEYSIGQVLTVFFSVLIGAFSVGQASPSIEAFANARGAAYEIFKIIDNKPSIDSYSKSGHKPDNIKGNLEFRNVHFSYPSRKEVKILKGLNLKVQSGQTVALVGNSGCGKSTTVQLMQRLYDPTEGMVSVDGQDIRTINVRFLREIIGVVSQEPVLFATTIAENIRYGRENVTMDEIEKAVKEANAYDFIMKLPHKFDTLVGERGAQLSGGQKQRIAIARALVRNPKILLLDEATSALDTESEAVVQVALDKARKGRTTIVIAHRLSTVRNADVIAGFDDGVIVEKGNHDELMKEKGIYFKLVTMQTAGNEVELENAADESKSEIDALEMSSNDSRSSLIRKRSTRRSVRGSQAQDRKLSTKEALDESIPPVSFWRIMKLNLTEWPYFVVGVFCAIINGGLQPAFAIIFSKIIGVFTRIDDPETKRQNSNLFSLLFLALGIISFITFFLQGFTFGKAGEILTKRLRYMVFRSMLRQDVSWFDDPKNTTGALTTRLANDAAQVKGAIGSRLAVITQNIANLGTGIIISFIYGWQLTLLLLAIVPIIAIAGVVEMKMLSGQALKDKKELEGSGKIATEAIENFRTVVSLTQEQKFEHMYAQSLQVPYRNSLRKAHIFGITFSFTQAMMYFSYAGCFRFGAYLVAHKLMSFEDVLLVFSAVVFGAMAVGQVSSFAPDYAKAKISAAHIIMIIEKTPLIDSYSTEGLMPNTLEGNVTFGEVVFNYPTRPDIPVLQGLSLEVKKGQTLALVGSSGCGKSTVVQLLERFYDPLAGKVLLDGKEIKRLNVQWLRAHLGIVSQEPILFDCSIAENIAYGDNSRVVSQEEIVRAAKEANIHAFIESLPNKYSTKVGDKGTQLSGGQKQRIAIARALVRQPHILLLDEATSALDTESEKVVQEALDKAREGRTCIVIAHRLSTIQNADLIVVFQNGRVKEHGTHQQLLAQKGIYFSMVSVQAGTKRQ

As for `O=C1/C(=C/c2ccc(Cl)cc2)CNC/C1=C\c1ccc(Cl)cc1`, the figures for the Ratio in [1] and in series [2] were 0.91 and 1.25, respectively. This compound also had a LogP in series [3] of 4.71.

On to `COc1ccc(CCN(C)CCC[C@](C#N)(c2ccc(OC)c(OC)c2)C(C)C)cc1OC`, for which the IC50 in [4] was determined as 42 µg/mL (≈ 92.4 µM).

For `CC[N+](C)(CC)CCOc1ccc(C(=O)N2C/C(=C\c3ccc([N+](=O)[O-])cc3)C(=O)/C(=C/c3ccc([N+](=O)[O-])cc3)C2)cc1.[I-]`, the Ratio amounted to 1.22 in series [1] and 1.03 in [2]. Besides, in series [3] (read-out: LogP), the LogP is 1.3.

With `Cl.O=C1/C(=C/c2ccc([N+](=O)[O-])cc2)CN(C(=O)c2ccc(OCCN3CCCCC3)cc2)C/C1=C\c1ccc([N+](=O)[O-])cc1`, the figures for the Ratio in series [1] and in [2] were 51.5 and 145, respectively. Further, in series [4], the IC50 amounted to 2.15 µg/mL. The pKa in [5] stood at 11.1. For the same compound, the LogP in [3] came out at 5.42.

With `CC[N+](C)(CC)CCOc1ccc(C(=O)N2C/C(=C\c3ccc(Cl)cc3)C(=O)/C(=C/c3ccc(Cl)cc3)C2)cc1.[I-]`, the Ratio came to 1.85 in series [1] and 1.21 in series [2]. In addition, the LogP in [3] (read-out: LogP) was 2.73.

As to `Cl.O=C1/C(=C/c2ccc(Cl)cc2)CN(C(=O)c2ccc(OCCN3CCCCC3)cc2)C/C1=C\c1ccc(Cl)cc1`, the Ratio in [1] is 133; in series [2], 157. Moreover, the IC50 in [4] worked out at 4.17 µg/mL. In series [5], the pKa worked out at 11.1. Also, in series [3], the LogP was 6.86.

Turning to `Cl.O=C1/C(=C/c2ccccc2)CN(C(=O)c2ccc(OCCN3CCCCC3)cc2)C/C1=C\c1ccccc1`, the IC50 in series [4] is 3.28 µg/mL. Moreover, the pKa in series [5] is 11.1. The LogP in [3] turned out to be 5.51.

Consider `CC[N+](C)(CC)CCOc1ccc(C(=O)N2C/C(=C\c3ccccc3)C(=O)/C(=C/c3ccccc3)C2)cc1.[I-]`, for which the values for the Ratio in [1] and in series [2] were 1.05 and 1.37, respectively. Besides, in series [3] (read-out: LogP), the LogP came out at 1.37.

`Cc1ccc(/C=C2\CN(C(=O)c3ccc(OCCN4CCCCC4)cc3)C/C(=C\c3ccc(C)cc3)C2=O)cc1.Cl`: the Ratio is 146 in [1]; 7.35 in [6]; 10.8 in [7]; 2.49 in series [8]; 179 in series [2]. The IC50 in series [4] turned out to be 2.83 µg/mL. This compound gave a pKa in series [5] of 11.1. Further, in series [3], the LogP worked out at 6.4.

As for `O=C1/C(=C/c2ccc([N+](=O)[O-])cc2)CNC/C1=C\c1ccc([N+](=O)[O-])cc1`, the LogP in series [3] was determined as 3.27.

In series [5], `Cl.O=C1/C(=C/c2ccc([N+](=O)[O-])cc2)CN(C(=O)c2ccc(OCCN3CCOCC3)cc2)C/C1=C\c1ccc([N+](=O)[O-])cc1` had a pKa of 8.5. Besides, in [3] (read-out: LogP), the LogP was 4.36.

In series [5], `CN(C)CCOc1ccc(C(=O)N2C/C(=C\c3ccc(Cl)cc3)C(=O)/C(=C/c3ccc(Cl)cc3)C2)cc1.Cl` had a pKa of 10.7. Also, in series [3], the LogP is 5.95.

As to `CN(C)CCOc1ccc(C(=O)N2C/C(=C\c3ccccc3)C(=O)/C(=C/c3ccccc3)C2)cc1.Cl`, the Ratio worked out at 51.6 in series [1] and 45.5 in series [2]. In [5], this compound displayed a pKa of 10.7. In [3], this compound showed a LogP of 4.6.

In [5], `CN(C)CCOc1ccc(C(=O)N2C/C(=C\c3ccc([N+](=O)[O-])cc3)C(=O)/C(=C/c3ccc([N+](=O)[O-])cc3)C2)cc1.Cl` registered a pKa of 10.7. The LogP in series [3] (read-out: LogP) was 4.52.

As to `Cl.O=C1/C(=C/c2ccc(Cl)cc2)CN(C(=O)c2ccc(OCCN3CCOCC3)cc2)C/C1=C\c1ccc(Cl)cc1`, the values for the Ratio in [1] and in series [2] were 6.88 and 76, respectively. The same compound had a pKa in series [5] of 8.5. Besides, the LogP in [3] (read-out: LogP) amounted to 5.8.

On to `CCN(CC)CCOc1ccc(C(=O)N2C/C(=C\c3ccccc3)C(=O)/C(=C/c3ccccc3)C2)cc1.Cl`, for which, in series [4], the IC50 was 3.27 µg/mL. In series [5], this compound displayed a pKa of 10.8. The compound further showed a LogP in series [3] of 5.35.

Regarding `Cc1ccc(/C=C2\CNC/C(=C\c3ccc(C)cc3)C2=O)cc1`, the Ratio in series [1] stood at 4.03; in series [6] it was 1; in series [7], 2.42; in [8] it was 1.24; in series [2], 3.26. Further, the LogP in series [3] came to 4.25.

Consider `CCN(CC)CCOc1ccc(C(=O)N2C/C(=C\c3ccc([N+](=O)[O-])cc3)C(=O)/C(=C/c3ccc([N+](=O)[O-])cc3)C2)cc1.Cl`, for which the figures for the Ratio in series [1] and in series [2] were 14.1 and 77.5, respectively. Moreover, the pKa in series [5] turned out to be 10.8. The log partition coefficient (LogP) in series [3] is listed as 5.27.

In the case of `O=C1/C(=C/c2ccccc2)CNC/C1=C\c1ccccc1`, the Ratio is on record as 2 in [1] and 1.58 in series [2]. Moreover, the LogP in series [3] is reported as 3.38.

In series [5], `Cl.O=C1/C(=C/c2ccccc2)CN(C(=O)c2ccc(OCCN3CCOCC3)cc2)C/C1=C\c1ccccc1` had a pKa of 8.5. Moreover, the LogP in series [3] (read-out: LogP) came out at 4.64.

Regarding `CCN(CC)CCOc1ccc(C(=O)N2C/C(=C\c3ccc(Cl)cc3)C(=O)/C(=C/c3ccc(Cl)cc3)C2)cc1.Cl`, the Ratio in [1] turned out to be 99.7; in series [2], 118. Further, in series [4], the IC50 is 1.53 µg/mL. For the same compound, the pKa in [5] is 10.8. Also, the log partition coefficient (LogP) in series [3] came out at 6.71.

In the case of `CC[N+](C)(CC)CCOc1ccc(C(=O)N2C/C(=C\c3ccc(C)cc3)C(=O)/C(=C/c3ccc(C)cc3)C2)cc1.[I-]`, the Ratio in [1] was 114; in [2], 1.93. In addition, the LogP in [3] (read-out: LogP) turned out to be 2.27.

`Cc1ccc(/C=C2\CN(C(=O)c3ccc(OCCN4CCOCC4)cc3)C/C(=C\c3ccc(C)cc3)C2=O)cc1.Cl` displayed a pKa in series [5] of 8.5. In addition, in series [3] (read-out: LogP), the LogP worked out at 5.34.

As to `CCN(CC)CCOc1ccc(C(=O)N2C/C(=C\c3ccc(C)cc3)C(=O)/C(=C/c3ccc(C)cc3)C2)cc1.Cl`, the Ratio came out at 66.6 in series [1] and 106 in [2]. In [4], the IC50 is 1.56 µg/mL. Also, the pKa in [5] was 10.8. In series [3], the LogP was 6.25.

Take `Cc1ccc(/C=C2\CN(C(=O)c3ccc(OCCN(C)C)cc3)C/C(=C\c3ccc(C)cc3)C2=O)cc1.Cl`: in series [9], the Activity entry is “Toxic”. The pKa in series [5] was 10.7. Further, in series [3], the LogP worked out at 5.5.

As a reminder, the LogP is a log measure of how a compound divides between an organic and an aqueous phase. As usually defined, the pKa is the negative logarithm of the acid dissociation constant. Read a high pKa as a weaker acid or stronger base.

For the origin of these results see ChEMBL document CHEMBL1145596 (Bioorg Med Chem Lett, 2008).
